Laboratory results taken from article PMC5831081 (Biochemistry, 2017).
Changes are numbered by the printed parent chain. Where “and” joins values, the source holds several entries; their conditions need not be identical. Equal values may be shown once. Blank lines part the entries; values can stand above or below the compound they belong to.

Tests used:
CYP2B6 L363V [1] = target: T1, CYP2B6 L363V (Homo sapiens, UniProt P20813, K262R/L363V/Y226H); assay: NADPH-dependent 7-EFC O-deethylation enzyme inhibition assay; format: biochemical
T1 sequence (P20813 with tags, fused parts or gaps Y226H/K262R/L363V limits assumed): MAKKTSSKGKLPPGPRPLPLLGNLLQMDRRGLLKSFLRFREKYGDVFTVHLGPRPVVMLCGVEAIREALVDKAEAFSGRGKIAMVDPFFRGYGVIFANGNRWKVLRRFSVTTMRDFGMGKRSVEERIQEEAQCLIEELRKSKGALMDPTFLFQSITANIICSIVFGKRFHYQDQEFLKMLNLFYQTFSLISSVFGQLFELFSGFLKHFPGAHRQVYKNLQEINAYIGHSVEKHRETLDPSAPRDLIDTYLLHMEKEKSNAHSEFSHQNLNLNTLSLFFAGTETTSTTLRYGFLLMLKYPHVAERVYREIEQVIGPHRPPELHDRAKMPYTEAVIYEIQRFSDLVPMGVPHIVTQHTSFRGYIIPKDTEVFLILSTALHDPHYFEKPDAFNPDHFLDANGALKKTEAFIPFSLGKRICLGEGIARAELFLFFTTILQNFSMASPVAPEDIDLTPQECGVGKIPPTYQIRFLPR

CYP2B6 [2] = target: T2, CYP2B6 (Homo sapiens, UniProt P20813, K262R/Y226H); assay: Cumene hydroperoxide; format: biochemical; details: for IC50: CuOOH-based IC50, CYP2B6
T2 sequence (P20813 with tags, fused parts or gaps Y226H/K262R): T1 sequence (P20813 with tags, fused parts or gaps Y226H/K262R/L363V limits assumed) with V344L
Procedure, shortened: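 Purified CYP2B6 was tested alone or with cyt b5 (CYP:cyt b5 1:2) in HEPES buffer at 37 °C, with 7-EFC near KM and varying test compound. Reactions started with 0.5 mM cumene hydroperoxide. For kinetics, 7-HFC formation was followed continuously in stirred 500 µL of 0–200 µM 7-EFC. Initial-slope rates were fitted to Michaelis–Menten. IC50 came from a four-parameter logistic fit. Mean ± SD, n=3.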

CYP2B6 [3] = target: T2, CYP2B6; assay: NADPH-dependent 7-EFC O-deethylation enzyme inhibition assay; format: biochemical; details: for mechanism of inhibition: CYP2B6, non-linear regression analysis; for IC50: NADPH-based IC50, CYP2B6
CYP2B4 [4] = target: T3, CYP2B4 (Oryctolagus cuniculus, UniProt P00178, H226Y); assay: NADPH oxidation assay; format: biochemical, rabbit; details: CYP:POR:cyt b5 1:4:2, 20 μM inhibitor, 37 °C
T3 sequence (P00178 with tags, fused parts or gaps H226Y): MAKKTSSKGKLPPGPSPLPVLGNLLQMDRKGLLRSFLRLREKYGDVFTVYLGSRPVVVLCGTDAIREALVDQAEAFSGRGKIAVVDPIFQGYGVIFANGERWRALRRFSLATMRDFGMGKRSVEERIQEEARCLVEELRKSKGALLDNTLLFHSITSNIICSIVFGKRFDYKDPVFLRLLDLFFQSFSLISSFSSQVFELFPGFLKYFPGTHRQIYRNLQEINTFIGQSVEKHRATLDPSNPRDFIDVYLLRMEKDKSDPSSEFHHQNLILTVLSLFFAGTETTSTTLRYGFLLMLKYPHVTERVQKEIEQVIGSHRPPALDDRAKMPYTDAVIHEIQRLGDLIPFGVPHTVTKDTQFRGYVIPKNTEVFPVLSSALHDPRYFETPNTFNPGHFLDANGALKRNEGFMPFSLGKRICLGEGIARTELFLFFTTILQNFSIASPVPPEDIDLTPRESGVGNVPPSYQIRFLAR
Procedure, shortened: (§1)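 Purified CYP2B was reconstituted with POR and cyt b5 at CYP:POR:cyt b5 1:4:2, or 0:4:2 for the partner-only control. Mixtures contained ligand (20 µM unless stated) and 1% acetone in 300 µL. After 5 min preincubation at 37 °C, 0.2 mM NADPH was added. NADPH consumption was recorded kinetically as the A340 decrease (ε 6.22 mM-1 cm-1). Rates are nmol/min/nmol P450, mean ± SD of three independent experiments.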

human CYP2B6 = assay: Spectral binding titration; details: CYP2B6 spectral titration, with vs without POR
CYP2B6 [5] = target: T2, CYP2B6; assay: Spectral binding titration; details: for Kd: KS
CYP2B6 [6] = target: T2, CYP2B6; assay: Incubation of POA with CYP2B6, UPLC-MS search for oxidative metabolites; format: in vitro ADME; details: POA incubated with CYP2B6, with or without NADPH
CYP2B4 [7] = target: T3, CYP2B4; assay: NADPH-dependent 7-EFC O-deethylation enzyme inhibition assay; format: biochemical, rabbit; details: for mechanism of inhibition: CYP2B4, non-linear regression analysis
CYP2B6 L363V [8] = target: T1, CYP2B6 L363V; details: CYP2B6 L363V valine mutant
rat CYP2B1 = target: T4, rat CYP2B1 (Rattus norvegicus, UniProt P00176); assay: Spectral binding titration; details: spectral binding titrations
T4 sequence (P00176 1-491): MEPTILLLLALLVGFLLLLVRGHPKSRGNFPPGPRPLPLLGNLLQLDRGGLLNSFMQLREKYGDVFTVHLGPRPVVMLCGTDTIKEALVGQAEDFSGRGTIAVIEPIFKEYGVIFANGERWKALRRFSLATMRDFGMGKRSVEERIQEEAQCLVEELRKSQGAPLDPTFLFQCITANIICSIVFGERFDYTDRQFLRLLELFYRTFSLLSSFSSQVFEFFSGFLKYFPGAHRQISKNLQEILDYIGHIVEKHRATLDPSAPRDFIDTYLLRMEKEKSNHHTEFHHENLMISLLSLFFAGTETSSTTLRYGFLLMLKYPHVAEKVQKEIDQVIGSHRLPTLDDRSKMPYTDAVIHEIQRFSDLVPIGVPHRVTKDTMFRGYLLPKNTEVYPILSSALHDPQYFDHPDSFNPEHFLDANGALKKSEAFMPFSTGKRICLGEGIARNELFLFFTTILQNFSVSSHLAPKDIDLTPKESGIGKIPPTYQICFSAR

rabbit CYP2B4 = target: T5, rabbit CYP2B4 (Oryctolagus cuniculus, UniProt P00178, A26S/E2A/G22K/H226Y/H23K/H27K/K25S/P24T/R29K); assay: Spectral binding titration; details: spectral binding titrations
T5 sequence (P00178 with tags, fused parts or gaps H226Y limits assumed): T3 sequence (P00178 with tags, fused parts or gaps H226Y)

CYP2B4 I363V [9] = target: T6, CYP2B4 I363V (Oryctolagus cuniculus, UniProt P00178, H226Y/I363V); details: CYP2B4 I363V valine mutant
T6 sequence (P00178 with tags, fused parts or gaps H226Y/I363V limits assumed): T3 sequence (P00178 with tags, fused parts or gaps H226Y) with I344V

CYP2B4 I363V [10] = target: T6, CYP2B4 I363V; assay: NADPH-dependent 7-EFC O-deethylation kinetics; format: biochemical, rabbit
Procedure, shortened: (§2)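 Purified CYP2B was reconstituted with POR and cyt b5 (molar 1:4:2 or 1:4:0), 2.5–5 pmol CYP, in 100 µL HEPES pH 7.4 with 7-EFC at 37 °C. After 5 min preincubation, 1 mM NADPH was added. After 5 min, reactions were quenched with ice-cold acetonitrile and diluted into 0.1 M Tris pH 9.0. 7-HFC was measured by fluorescence (ex 410/em 510 nm) against a daily 0–50 µM 7-HFC standard curve.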

CYP2B1 = target: T7, CYP2B1 (Rattus norvegicus, UniProt P00176); assay: NADPH-dependent 7-EFC O-deethylation kinetics; format: biochemical
T7 sequence (P00176 1-491): T4 sequence (P00176 1-491)
Procedure, shortened: as §2

POR:cyt b5 = POR:cyt b5 (Rattus norvegicus, UniProt P00173+P00388); assay: NADPH oxidation assay, redox partners only; format: biochemical; details: control POR:cyt b5=4:2 without CYP; 20 μM 4-CPI; 37 °C
Procedure, shortened: as §1

[11] = KI, CYP2B6, CYP:POR:cyt b5 1:4:2, 0-200 μM 7-EFC, 37 °C
[12] = Ki,app (Cheng-Prusoff from IC50), CYP2B6, absence of cyt b5
[13] = Ki,app (Cheng-Prusoff from IC50), CYP2B6, presence of cyt b5
[14] = CYP2B6, with POR (1 μM CYP, 4 μM POR), HEPES buffer
[15] = CYP2B6, without POR, HEPES buffer
[16] = CYP2B6, without POR, sucrose buffer

Sequence of POR:cyt b5 (P00388 whole entry): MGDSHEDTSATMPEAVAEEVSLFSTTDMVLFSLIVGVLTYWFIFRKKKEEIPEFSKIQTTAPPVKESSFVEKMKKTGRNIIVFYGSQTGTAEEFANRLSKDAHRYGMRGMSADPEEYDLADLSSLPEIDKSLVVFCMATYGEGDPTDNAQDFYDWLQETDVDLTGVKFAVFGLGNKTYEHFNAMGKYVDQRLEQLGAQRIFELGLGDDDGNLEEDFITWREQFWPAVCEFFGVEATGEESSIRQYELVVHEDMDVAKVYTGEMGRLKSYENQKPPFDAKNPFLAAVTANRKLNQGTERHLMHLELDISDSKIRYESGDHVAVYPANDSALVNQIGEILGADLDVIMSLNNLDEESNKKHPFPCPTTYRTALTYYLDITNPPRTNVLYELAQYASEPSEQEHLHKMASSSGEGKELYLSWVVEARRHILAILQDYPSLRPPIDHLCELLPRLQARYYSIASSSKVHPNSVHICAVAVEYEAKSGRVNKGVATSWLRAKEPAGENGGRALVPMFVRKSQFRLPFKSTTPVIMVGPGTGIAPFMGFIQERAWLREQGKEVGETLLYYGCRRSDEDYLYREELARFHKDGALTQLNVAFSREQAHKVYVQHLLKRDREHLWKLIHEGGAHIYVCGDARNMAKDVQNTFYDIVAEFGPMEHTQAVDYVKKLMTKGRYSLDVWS
Sequence of POR:cyt b5 (P00173 whole entry): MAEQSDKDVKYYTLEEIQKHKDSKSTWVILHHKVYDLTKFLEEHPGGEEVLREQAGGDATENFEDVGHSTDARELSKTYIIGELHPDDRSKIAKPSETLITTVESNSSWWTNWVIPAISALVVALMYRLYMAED

Compound: Nc1ccc(Oc2ccccc2)cc1 [POA, 4-(phenoxy)aniline]
Ki (CYP2B6 L363V [1]): 67000 ± 10000 nM
mechanism of inhibition (CYP2B6 L363V [1]; CYP2B6 L363V, non-linear regression analysis): non-competitive inhibitor
IC50 (CYP2B6 [2]; CYP alone): 38000 ± 7000 nM
IC50 (CYP2B6 [2]; CYP:cyt b5): 44000 ± 14000 nM
fold increase of IC50 by cyt b5 (CYP2B6 [3]; CYP2B6, NADPH-driven, with vs without cyt b5): 1.8 fold
mechanism of inhibition (CYP2B6 [3]): competitive inhibitors
Ki (CYP2B6 [3]; [11]): 13000 ± 1900 nM
Ki (CYP2B6 [3]; [12]): 7500 nM
Ki (CYP2B6 [3]; [13]): 13500 nM
IC50 (CYP2B6 [3]; CYP:POR (no cyt b5)): 15000 ± 1000 nM
IC50 (CYP2B6 [3]; CYP:POR:cyt b5): 27000 ± 5000 nM
NADPH oxidation rate (CYP2B4 [4]): 33±2 nmol/min/nmolP450
fold increase of KS (decrease in affinity) on including POR (human CYP2B6): 4.2 fold and 4-6 fold
Type-II (%) (CYP2B6 [5]; [14]): 9.2±3.3%
Type-II (%) (CYP2B6 [5]; [15]): 16±1%
Type-II (%) (CYP2B6 [5]; [16]): 26±1%
Kd (CYP2B6 [5]; [14]): 2800 ± 1400 nM
Kd (CYP2B6 [5]; [15]): 670 ± 360 nM
Kd (CYP2B6 [5]; [16]): 1200 ± 200 nM
CYP-mediated oxidative metabolites identified by UPLC-MS (CYP2B6 [6]): no potential CYP-mediated oxidative metabolites
Ki (CYP2B4 [7]): 1300 ± 650 nM
mechanism of inhibition (CYP2B4 [7]): competitive inhibitors

Compound: Nc1ccc(Cc2ccc(Cl)cc2Cl)cc1 [2′4′DCBA, 4-[(2′,4′-dichlorophenyl)methyl]aniline]
relative affinity among the congeners (CYP2B6 L363V [8]): highest affinity
relative affinity among the ligands tested (rat CYP2B1): highest affinity
relative affinity among the ligands tested (CYP2B6 [5]; spectral binding titrations, CYP2B6): highest affinity
relative affinity among the ligands tested (rabbit CYP2B4): highest affinity
relative affinity among the congeners (CYP2B4 I363V [9]): highest affinity

kcat of 7-EFC O-deethylation (CYP2B6 [2]; CYP2B6 with CuOOH): 0.007 s⁻¹
Km (CYP2B6 [2]; human, CYP2B6 enzyme with cumene hydroperoxide, pH 7.4): 56 µM
Michaelis constant for 7-EFC (CYP2B4 I363V [10]): ~ 120 μM
Michaelis constant for 7-EFC (CYP2B1): ~ 120 μM
Compound: CCOc1ccc2c(C(F)(F)F)cc(=O)oc2c1 [7-EFC, 7-Ethoxy-4-(trifluoromethyl)coumarin, reference compound]

NADPH oxidation rate (POR:cyt b5): 12±1 nmol/min/nmolP450
NADPH oxidation rate (CYP2B4 [4]): 10±1 nmol/min/nmolP450
Compound: Clc1ccc(-c2c[nH]cn2)cc1 [4-CPI, 4-(4-chlorophenyl)imidazole, reference compound]

Compound: Nc1ccc(Oc2cc(Cl)c(Cl)cc2Cl)cc1 [2′4′5′TCPOA, 4-(2′,4′,5′-trichlorophenoxy)aniline]
Ki (CYP2B6 L363V [1]): 750 ± 100 nM
mechanism of inhibition (CYP2B6 [3]): competitive inhibitors
Ki (CYP2B6 [3]; [11]): 640 ± 80 nM
Ki (CYP2B6 [3]; [12]): 1800 nM
Ki (CYP2B6 [3]; [13]): 220 nM
IC50 (CYP2B6 [3]; CYP:POR (no cyt b5)): 3700 ± 300 nM
IC50 (CYP2B6 [3]; CYP:POR:cyt b5): 430 ± 40 nM
NADPH oxidation rate (CYP2B4 [4]): 20±1 nmol/min/nmolP450
fold increase of KS (decrease in affinity) on including POR (human CYP2B6): 4-6 fold
fold increase of KS (decrease in affinity) on including POR (human CYP2B6; listed as 2′4′5′-TCPOA): 5.8 fold
Type-II (%) (CYP2B6 [5]; [14]): 17±3%
Type-II (%) (CYP2B6 [5]; [15]): 19±1%
Type-II (%) (CYP2B6 [5]; [16]): 9±1%
Kd (CYP2B6 [5]; [14]): 8100 ± 1700 nM
Kd (CYP2B6 [5]; [15]): 1400 ± 400 nM
Kd (CYP2B6 [5]; [16]): 700 ± 300 nM
Ki (CYP2B4 [7]): 370 ± 40 nM
mechanism of inhibition (CYP2B4 [7]): competitive inhibitors
